Results published in ChEMBL document CHEMBL4130630 (J Med Chem, 2018).

Columns and labels:
[1] = target: T1, Sodium- and chloride-dependent GABA transporter 1 (Mus musculus, UniProt P31648); assay: Inhibition of mouse GAT1 expressed in HEK293 cells assessed as reduction in [3H]GABA uptake preincubated for 25 mins followed by [3H]GABA addition measured after 4 mins by liquid scintillation counting analysis; format: cell-based
Outline: (§1)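 HEK293 cells stably expressing the mouse GAT subtype (about 200000 cells) preincubated with compound for 25 min at 25 °C in the dark with shaking. Then 8 nM [3H]GABA plus 32 nM unlabeled GABA (final) added for 4 min. Stopped by filtration; filter radioactivity by scintillation counting. Photoisomerized 10 mM DMSO-d6 stocks (photostationary state, Z/E ratio by 1H NMR) diluted protected from light; non-irradiated stock tested in parallel.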

GABA transporter 4 = target: T2, GABA transporter 4 (Mus musculus, UniProt P31650); assay: Inhibition of mouse GAT4 expressed in HEK293 cells assessed as reduction in [3H]GABA uptake preincubated for 25 mins followed by [3H]GABA addition measured after 4 mins by liquid scintillation counting analysis; format: cell-based; outline: as §1
T2 sequence (P31650 whole entry): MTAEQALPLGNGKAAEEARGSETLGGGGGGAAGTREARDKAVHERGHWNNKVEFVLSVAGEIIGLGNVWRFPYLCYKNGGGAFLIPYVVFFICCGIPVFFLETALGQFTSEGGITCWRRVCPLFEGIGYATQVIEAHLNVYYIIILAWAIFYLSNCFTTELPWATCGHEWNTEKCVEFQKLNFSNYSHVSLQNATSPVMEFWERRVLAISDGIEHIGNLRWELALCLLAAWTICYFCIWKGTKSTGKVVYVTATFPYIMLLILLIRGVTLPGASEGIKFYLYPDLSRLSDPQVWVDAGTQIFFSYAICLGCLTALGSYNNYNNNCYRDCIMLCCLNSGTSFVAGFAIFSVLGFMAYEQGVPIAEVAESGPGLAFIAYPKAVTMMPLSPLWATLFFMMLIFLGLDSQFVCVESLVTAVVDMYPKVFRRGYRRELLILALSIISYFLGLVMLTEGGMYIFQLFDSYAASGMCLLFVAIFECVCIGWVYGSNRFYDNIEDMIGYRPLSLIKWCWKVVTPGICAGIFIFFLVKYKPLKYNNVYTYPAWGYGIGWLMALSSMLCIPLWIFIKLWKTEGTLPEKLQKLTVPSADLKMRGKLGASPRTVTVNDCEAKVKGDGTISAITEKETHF

[2] = target: T1, Sodium- and chloride-dependent GABA transporter 1; assay: (§2) Inhibition of mouse GAT1 expressed in HEK293 cells assessed as reduction in [3H]GABA uptake preincubated cells with photoirradiated compound for 25 mins followed by [3H]GABA addition measured after 4 mins by liquid scintillation counting method; format: cell-based; outline: as §1
[3] = Half life of thermal relaxation of compound in pH 7.4 DMSO-d6/phosphate-buffer using photoirradiated compound at 10 uM incubated in dark by UV/vis-spectroscopy; format: physicochemical; conditions: pH 7.4, 10 µM
[4] = Half life of thermal relaxation of compound in pH 7.4 DMSO-d6/phosphate-buffer using photoirradiated compound at 50 uM incubated in dark by UV/vis-spectroscopy; format: physicochemical; conditions: pH 7.4, 50 µM
[5] = Half life of thermal relaxation of compound in DMSO-d6 using photoirradiated compound by 1H NMR method; format: physicochemical
Outline: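 Irradiated to photostationary state as 10 mM stock in DMSO-d6 (1 mL, within 10 min); 1H NMR spectra recorded starting immediately after irradiation. Z/E fraction α from spectra plotted against time, fit to a single exponential to give half-life; 25 °C.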

[6] = Half life of thermal relaxation of compound in pH 7.4 DMSO-d6/phosphate-buffer using photoirradiated compound at 20 uM incubated in dark by UV/vis-spectroscopy; format: physicochemical; conditions: pH 7.4, 20 µM
[7] = target: T1, Sodium- and chloride-dependent GABA transporter 1; assay: Inhibition of mouse GAT1 expressed in HEK293 cells assessed as reduction in [3H]GABA uptake; format: cell-based
[8] = target: T1, Sodium- and chloride-dependent GABA transporter 1; assay: Inhibition of mouse GAT1 assessed as reduction in GABA uptake
[9] = target: T1, Sodium- and chloride-dependent GABA transporter 1; assay: Inhibition of mouse GAT1 assessed as reduction in GABA uptake using photoirradiated compound
Outline: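 A 10 mM DMSO-d6 stock was irradiated to its photostationary state: 350 nm Rayonet for diphenyldiazenes, 375 nm LED for naphthylphenyldiazenes. (Z)/(E) ratio was checked by 1H NMR, and dilutions were made protected from light. mGAT1-HEK293 cells were preincubated 25 min at 25 °C in the dark, then given 4 min uptake of 8 nM [3H]GABA plus 32 nM GABA. Filtration and scintillation counting gave pIC50.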

[10] = Half life of thermal relaxation of compound in pH 7.4 DMSO-d6/phosphate-buffer using photoirradiated compound at 25 uM incubated in dark by UV/vis-spectroscopy; format: physicochemical; conditions: pH 7.4, 25 µM
[11] = target: Sodium- and chloride-dependent GABA transporter 1 (Mus musculus) (UniProt P31648); assay: Inhibition of GAT1 in C57BL/6N mouse dentate gyrus granule cells assessed as induction of tonic GABAA receptor-mediated current response by measuring shift in holding current amplitude at 10 uM by Whole cell voltage-clamp method
Outline: (§3)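 Acute 350 μm coronal dorsal hippocampal slices from mice, recovered 30 min at 34 °C then ≥30 min at room temperature in carbogenated saline (pH 7.4). Superfused at room temperature with NBQX 5 μM, APV 50 μM, CGP 55845 5 μM. Granule cell whole-cell voltage clamp at −70 mV. Compound bath-applied; activated form made by 340 nm UV for 10 min on 10 mM stock just before addition; bicuculline methiodide 20 μM.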

[12] = target: T3, GABA transporter 4 (Mus musculus) (UniProt P31650); assay: as §2, with “GAT4” for “GAT1”, “uptake by measuring remaining [3H]GABA uptake levels” for “uptake”, “compound at 100 uM” for “compound”, “method relative to control” for “method”; format: cell-based
T3 sequence (whole entry): T2 sequence (P31650 whole entry)

[13] = target: Sodium- and chloride-dependent GABA transporter 1 (Mus musculus) (UniProt P31648); assay: (§4) Inhibition of GAT1 in C57BL/6N mouse dentate gyrus granule cells assessed as induction of tonic GABAA receptor-mediated current response by measuring shift in holding current amplitude using UV-activated compound at 10 uM by Whole cell voltage-clamp method; outline: as §3
[14] = target: Sodium- and chloride-dependent GABA transporter 1 (Mus musculus) (UniProt P31648); assay: as §4, with “uM in presence of GABAA receptor blocker bicuculline methiodide” for “uM”; outline: as §3
[15] = tested on: betaine/GABA transporter BGT1, Slc6a12 (Mus musculus); assay: Inhibition of mouse GAT2 expressed in HEK293 cells assessed as reduction in [3H]GABA uptake by measuring remaining [3H]GABA uptake levels preincubated cells with photoirradiated compound at 100 uM for 25 mins followed by [3H]GABA addition measured after 4 mins by liquid scintillation counting …
[16] = tested on: GABA transporter 2, Slc6a13 (Mus musculus); assay: Inhibition of mouse GAT3 expressed in HEK293 cells assessed as reduction in [3H]GABA uptake by measuring remaining [3H]GABA uptake levels preincubated cells with photoirradiated compound at 100 uM for 25 mins followed by [3H]GABA addition measured after 4 mins by liquid scintillation counting …

Structure (SMILES)	IC50 [1]	IC50 [2]	other results
O=C(O)[C@@H]1CCCN(CCC#Cc2cccc(/N=N/c3cccc4ccccc34)c2)C1	4.27 µM		IC50 (GABA transporter 4): 10 to 100 µM
O=C(O)C1CCCN(CCC#Cc2ccc(N=Nc3cccc4ccccc34)cc2)C1 (mixture of isomers)		0.229 µM	t1/2 [3]: 3.4 h
O=C(O)[C@@H]1CCCN(CCC#Cc2cccc(N=Nc3cccc4ccccc34)c2)C1 (mixture of isomers)		1 µM	
O=C(O)[C@@H]1CCCN(CCC#Cc2ccc(N=Nc3ccccc3)cc2)C1 (mixture of isomers)		1.45 µM	
O=C(O)C1CCCN(CCC#Cc2cccc(N=Nc3ccccc3)c2)C1 (mixture of isomers)		0.891 µM	t1/2 [4]: 528 h; t1/2 [5]: 360 h
O=C(O)C1CCCN(CCCC=Cc2cccc(N=Nc3ccccc3)c2)C1 (mixture of isomers)		25.1 µM	t1/2 [6]: 288 h
O=C(O)C1CCCN(CCCC#Cc2ccc(/N=N/c3cccc4ccccc34)cc2)C1 (stereo unspecified)	3.02 µM		
O=C(O)C1CCCN(CCC=Cc2ccc(N=Nc3ccccc3)cc2)C1 (mixture of isomers)		37.2 µM	t1/2 [4]: 26.4 h
O=C(O)C1CCCN(CCC=Cc2cccc(N=Nc3cccc4ccccc34)c2)C1 (mixture of isomers)		5.89 µM	t1/2 [6]: 22 h
O=C(O)C1CCCN(CC/C=C/c2ccc(/N=N/c3cccc4ccccc34)cc2)C1 (stereo unspecified)	8.71 µM		
O=C(O)C1CCCN(CC/C=C/c2ccccc2-c2ccccc2)C1 (stereo unspecified)			IC50 [7]: 0.162 µM
O=C(O)C1CCCN(CCC/C=C/c2cccc(/N=N/c3ccccc3)c2)C1 (stereo unspecified)	38 µM		
O=C(O)[C@@H]1CCCN(CCOCCc2cccc(N=Nc3cccc4ccccc34)c2)C1 (mixture of isomers)			IC50 [8]: 0.407 µM; IC50 [9]: 1.66 µM
O=C(O)C1CCCN(CCC/C=C/c2ccc(/N=N/c3cccc4ccccc34)cc2)C1 (stereo unspecified)	6.46 µM		
O=C(O)C1CCCN(CCCC=Cc2cccc(N=Nc3cccc4ccccc34)c2)C1 (mixture of isomers)		10 µM	t1/2 [6]: 11 h
O=C(O)C1CCCN(CCC#Cc2cccc(N=Nc3cccc4ccccc34)c2)C1 (mixture of isomers)		1.95 µM	t1/2 [6]: 18 h
O=C(O)[C@@H]1CCCN(CCC#Cc2ccc(/N=N/c3cccc4ccccc34)cc2)C1	0.0977 µM		IC50 (GABA transporter 4): 10 to 100 µM
O=C(O)C1CCCN(CCC=Cc2ccc(N=Nc3cccc4ccccc34)cc2)C1 (mixture of isomers)		7.41 µM	t1/2 [3]: 1.2 h
O=C(O)C1CCCN(CCC#Cc2cccc(/N=N/c3ccccc3)c2)C1 (stereo unspecified)	32.4 µM		
O=C(O)[C@@H]1CCCN(CCC#Cc2ccc(/N=N/c3ccccc3)cc2)C1	0.417 µM		IC50 (GABA transporter 4): 10 to 100 µM
O=C(O)C1CCCN(CCCC#Cc2ccc(/N=N/c3ccccc3)cc2)C1 (stereo unspecified)	7.59 µM		
O=C(O)C1CCCN(CCC=Cc2cccc(N=Nc3ccccc3)c2)C1 (mixture of isomers)		4.79 µM	t1/2 [10]: 312 h

Structure (SMILES)	IC50 [1]	IC50 [2]	other results
O=C(O)[C@@H]1CCCN(CCC#Cc2cccc(/N=N/c3ccccc3)c2)C1	22.4 µM		IC50 (GABA transporter 4): 10 to 100 µM; Activity [11]: -0.22 pA
O=C(O)C1CCCN(CCCC#Cc2cccc(N=Nc3ccccc3)c2)C1 (mixture of isomers)		4.07 µM	t1/2 [6]: 360 h
O=C(O)C1CCCN(CCCC#Cc2ccc(N=Nc3cccc4ccccc34)cc2)C1 (mixture of isomers)		4.9 µM	t1/2 [3]: 4.3 h
O=C(O)C1CCCN(CC/C=C/c2ccc(/N=N/c3ccccc3)cc2)C1 (stereo unspecified)	10 µM		
O=C(O)C1CCCN(CCC#Cc2cccc(/N=N/c3cccc4ccccc34)c2)C1 (stereo unspecified)	6.46 µM		
O=C(O)C1CCCN(CCC#Cc2ccc(N=Nc3ccccc3)cc2)C1 (mixture of isomers)		2.57 µM	t1/2 [10]: 115 h
O=C(O)C1CCCN(CCC/C=C/c2cccc(/N=N/c3cccc4ccccc34)c2)C1 (stereo unspecified)	19.5 µM		
O=C(O)C1CCCN(CCCC#Cc2cccc(/N=N/c3ccccc3)c2)C1 (stereo unspecified)	14.5 µM		
O=C(O)C1CCCN(CCC#Cc2ccccc2-c2ccccc2)C1 (stereo unspecified)			IC50 [7]: 0.1 µM
O=C(O)C1CCCN(CCCC=Cc2ccc(N=Nc3ccccc3)cc2)C1 (mixture of isomers)		23.4 µM	t1/2 [4]: 45.6 h
O=C(O)C1CCCN(CCC#Cc2ccc(/N=N/c3ccccc3)cc2)C1 (stereo unspecified)	0.646 µM		
O=C(O)C1CCCN(CCCC#Cc2cccc(N=Nc3cccc4ccccc34)c2)C1 (mixture of isomers)		13.8 µM	t1/2 [6]: 43.2 h
O=C(O)C1CCCN(CCCC#Cc2cccc(/N=N/c3cccc4ccccc34)c2)C1 (stereo unspecified)	12.3 µM		
O=C(O)C1CCCN(CCCC#Cc2ccc(N=Nc3ccccc3)cc2)C1 (mixture of isomers)		25.7 µM	t1/2 [10]: 163 h
O=C(O)C1CCCN(CCCC=Cc2ccc(N=Nc3cccc4ccccc34)cc2)C1 (mixture of isomers)		6.17 µM	t1/2 [3]: 1.5 h
O=C(O)C1CCCN(CC/C=C/c2cccc(/N=N/c3cccc4ccccc34)c2)C1 (stereo unspecified)	12.3 µM		
O=C(O)C1CCCN(CCC#Cc2ccc(/N=N/c3cccc4ccccc34)cc2)C1 (stereo unspecified)	0.126 µM		
O=C(O)[C@@H]1CCCN(CCC#Cc2cccc(N=Nc3ccccc3)c2)C1 (mixture of isomers)		0.417 µM	Activity [12]: 57%; Activity [13]: -25.3 pA; Activity [14]: -1.84 pA; Activity [15]: 76%; Activity [16]: 60%
O=C(O)[C@@H]1CCCN(CCC#Cc2ccc(N=Nc3cccc4ccccc34)cc2)C1 (mixture of isomers)		0.182 µM	
O=C(O)C1CCCN(CC/C=C/c2cccc(/N=N/c3ccccc3)c2)C1 (stereo unspecified)	38 µM		
O=C(O)C1CCCN(CCC/C=C/c2ccc(/N=N/c3ccccc3)cc2)C1 (stereo unspecified)	5.75 µM		
